Screening data: PubChem, several laboratories
The entries come from a sample that favours hits as a whole.
CHOP UPR activ: activators of apoptotic arm of unfolded protein response (CHOP). CHO-CHOP luciferase reporter, UPR activation, luminescence; percent of tunicamycin response over DMSO baseline. activation, % at 10 µM. 330,000 tested, 0.34% active;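 active = at 10 µM dose, activation of 40% or more, normalized to positive control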
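System: CHO CHOP reporter cells. Amount: 500 cells per well. Buffer or medium: F12 medium, 10% FBS. Compound dosing: one dose, 10 µM in 0.5% DMSO. Incubation: 6 h compound exposure at 37 °C after overnight seeding. Technique: Steady-Glo luciferase luminescence. Benchmarks: tunicamycin and DMSO controls.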
V-ATPase pH: yeast V-ATPase proton transport regulation by pHLuorin | response, % at 10 µM | 350,000 tested, 0.37% active | S. cerevisiae, pHLuorin cytosolic pH fluorescence | AID 504577; in the data active = response mostly above about 7.3%, no sharp cut-off; inactive = mostly below about 5.4%; also: actives read high
UPR XBP1 act: adaptive UPR (XBP1) activation; CHO-XBP1 luciferase reporter, IRE1-XBP1 UPR activation, luminescence; percent of tunicamycin response, DMSO as zero; AID 463104; 330,000 tested, 0.33% active; activation, % at 20 µM;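 active = versus positive control, 20 µM dose yields 30% or more activation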
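Material: CHO cell line with stable XBP1 luciferase reporter; schedule: 16-18 h cell attachment at 37 °C, then 6 h compound exposure; signal: glow luminescence from Steady-Glo reagent; medium: serum-containing F12 medium, 10% FBS; benchmarks: tunicamycin 10 µg/mL and vehicle-only wells; read-out: percent activation relative to tunicamycin reference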
TbMetRS inhib: blocks T. brucei methionyl-tRNA synthetase activity. purified T. brucei MetRS, ATP depletion, Kinase-Glo luminescence. inhibition, % at 11.9 µM. 360,000 tested, 0.4% active;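 active = inhibition above a per-plate cutoff of the control wells' mean inhibition plus 3 SD, cut at about 5.5% in these data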
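technique = Kinase-Glo luminescence, ATP depletion format | system = purified MetRS (methionyl-tRNA synthetase) enzyme from Trypanosoma brucei | timing = 15 min preincubation, 2 h reaction, all 25 °C | evaluation = percent inhibition versus plate control medians | dosing = single dose, 11.9 µM final nominal, 0.9% final DMSO | also added = substrates ATP, L-methionine and bulk Escherichia coli tRNA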
CHOP inh: CHOP inhibition in unfolded protein response | CHO-K1 CHOP-promoter luciferase, tunicamycin-induced, 15-18 h | inhibition, % at 10 µM | 220,000 tested, 3.8% active | AID 2732;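 active = compounds that reduced the stress-induced luciferase reporter signal by more than about 70% of percent inhibition, limit read from the data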
CHOP UPR conf: apoptotic UPR (CHOP) activation, confirmed; CHO-CHOP cells, CHOP-luciferase reporter luminescence; percent of tunicamycin response, DMSO as zero; shares compounds with CHOP UPR activ; activation, % at 10 µM; 1,000 tested, 64% active; in the data active = activation above about 33%
Each line names hits and unclear results; the compound was inactive in the other large screens (follow-up assays come after a bar, where shown).

CCN1CCN(Cc2c(O)ccc3c2O/C(=C\C=C\c2ccccc2)C3=O)CC1	CHOP UPR activ 153.6 | CHOP UPR conf inactive
Cc1cccc(C)c1NC(=O)c1nc(S(=O)(=O)Cc2ccccc2)ncc1Cl	CHOP UPR activ 239.2 (no result: CHOP inh) | CHOP UPR conf 270.5
CN(C)c1ccc(Cl)cc1N	none
Cc1sc2nc(COC(=O)c3ccc(O)cc3)[nH]c(=O)c2c1C	none
CCc1nc(NCCCCCO)c2nnn(Cc3ccccc3F)c2n1	none
Cc1cc(SCC(=O)N/N=C/c2ccc(O)c(O)c2)nc2ccccc12	CHOP UPR activ 107.6, UPR XBP1 act 58.6 (no result: CHOP inh) | CHOP UPR conf 42.0
O=C(NC1CCCC1)C(c1ccc(F)cc1)N(Cc1ccc(F)cc1)C(=O)CCl (stereo not drawn)	CHOP UPR activ 47.7, CHOP inh 91.9 | CHOP UPR conf 92.9
O=C(CN(c1cccc(C(F)(F)F)c1)S(=O)(=O)c1ccc(Cl)c([N+](=O)[O-])c1)NCc1ccc(F)cc1	CHOP UPR activ 53.4 | CHOP UPR conf 49.5
O=C1ON=C(c2ccc(Cl)cc2)/C1=C/c1ccc(O)cc1	CHOP UPR activ 106.6 (no result: V-ATPase pH, TbMetRS inhib) | CHOP UPR conf inactive
CC(=O)NCCNC(=O)C1(C)Cc2c(-c3ccc(NC(C)=O)cc3)ccnc2O1 (stereo not drawn)	none (no result: CHOP UPR activ, V-ATPase pH, UPR XBP1 act, CHOP inh)
Cc1cccc(Nc2nc(-c3ccccn3)cs2)n1	CHOP UPR activ 82.6 | CHOP UPR conf 35.0
CC(C)Cc1nc(N2CCN(C(=O)C(C)C)CC2)c(C#N)c2c1CCC2	CHOP UPR activ 40.2 | CHOP UPR conf inactive
CCCOc1ccc(N2C(=O)CC(N(O)c3ccccc3)C2=O)cc1 (stereo not drawn)	CHOP UPR activ 191.6 | CHOP UPR conf 170.3
COc1cc2nc(=S)n3[nH]c(CCn4nc(C)cc4C)nc3c2cc1OC	CHOP UPR activ 131.5 | CHOP UPR conf 98.2
CN(C)Cc1c(O)ccc2c1O/C(=C\C=C\c1ccccc1)C2=O	CHOP UPR activ 96.5 | CHOP UPR conf inactive
COc1ccc(S(=O)(=O)N2CC(O)CC2C(=O)OCc2nc3sc(C)c(C)c3c(=O)[nH]2)cc1 (stereo not drawn)	none
COc1ccc(NC(=O)c2nc(S(=O)(=O)Cc3cccc(C)c3)ncc2Cl)c(OC)c1	CHOP UPR activ 61.4 (no result: CHOP inh) | CHOP UPR conf 295.9
CCC(=O)OCCn1c(=O)c2ccccc2c2ccccc2c1=O	none
Cc1ccc(NC(=O)CN(C)CC(=O)NC2CCCc3ccccc32)cc1 (stereo not drawn)	none
CCCNC(=O)c1cc(C2CCCCN2S(C)(=O)=O)on1 (stereo not drawn)	none (no result: CHOP UPR activ, V-ATPase pH, UPR XBP1 act, CHOP inh)
O=C(Nc1nc2c(F)cc(F)cc2s1)c1ccccn1	CHOP UPR activ 83.3, CHOP inh 79.1 | CHOP UPR conf 186.5
Cc1ccc(C(O)c2ncc(-c3ccc4ccccc4c3)[nH]2)cc1 (stereo not drawn)	none (no result: CHOP UPR activ, V-ATPase pH, UPR XBP1 act, CHOP inh)
Cc1ccc(/C=C/C(=O)c2ccccc2O)cc1	none
Cc1cc(-n2c(C)cc(C(=O)CCl)c2C)no1	CHOP UPR activ 171.2 | CHOP UPR conf 262.6
O=C(COc1ccc([N+](=O)[O-])cc1Cl)NCCN1C(=O)CSC1=O	none (no result: CHOP inh)
CCc1ccc(CNC(=O)c2ccc(OC3CCN(C(=O)COC)CC3)cc2)nc1	none (no result: CHOP inh)
O=C(CSc1cccc2cccnc12)N/N=C/c1cccc(O)c1	none
COc1ccc(NC(=O)Cc2ccc(Cl)c(Cl)c2)cn1	none
O=C1O/C(=C/c2ccccc2)c2ccccc21	none
CCOC(=O)c1c(CSC(=N)N)n(-c2ccc(C)cc2)c2cc(Br)c(OC(C)=O)cc12	CHOP UPR activ 56.1 | CHOP UPR conf 73.3
Cc1ccc(C2=C/C(=C/c3cccnc3)C(=O)O2)c(C)c1	none
Cc1ccccc1CS(=O)(=O)c1ncc(Cl)c(C(=O)Nc2ccc(F)cc2)n1	CHOP UPR activ 186.5 (no result: CHOP inh) | CHOP UPR conf 100.8
Cc1nnc(NC(=O)c2nc(S(=O)(=O)Cc3ccccc3)ncc2Cl)s1	CHOP UPR activ 40.7 (no result: CHOP inh) | CHOP UPR conf inactive
CCc1nc2ccc(C(=O)NCCOc3ccc(OC)cc3)cn2c1N(CCC(C)C)CCN(C)C	none (no result: CHOP UPR activ, V-ATPase pH, UPR XBP1 act, CHOP inh)
C=CCn1c(=O)c2c3c(sc2n2c(Nc4ccc(OC)cc4)nnc12)CCCC3	none
Cc1cccnc1Nc1nc(-c2ccccn2)cs1	CHOP UPR activ 450.8 | CHOP UPR conf 470.8
O=C(Nc1nc(-c2ccccn2)cs1)c1ccc(Cl)s1	CHOP UPR activ 90.2 (no result: CHOP inh) | CHOP UPR conf 125.9
COc1ccc(-c2cc(C(F)F)n3ncc(C(=O)n4ccnc4C)c3n2)cc1	CHOP UPR activ 131.2 | CHOP UPR conf 135.3
COc1ccc(C(C(=O)NC2CCCCC2)N(C(=O)CCl)c2ccc(C)cc2)cc1 (stereo not drawn)	CHOP UPR activ 61.7 | CHOP UPR conf inactive
CCC(C)[C@H](NC(=O)N1CC(=O)Nc2ccccc21)C(=O)Nc1nccs1 (stereo partly drawn)	none (no result: CHOP inh)
CCOc1ccc(/C=C/[N+](=O)[O-])c2ccccc12	CHOP UPR activ 221.1 | CHOP UPR conf inactive
CC(C)N1C/C(=C/c2ccsc2)C(=O)/C(=C/c2ccsc2)C1	CHOP UPR activ 95.1 | CHOP UPR conf 91.2
O=C1NC(NS(=O)(=O)c2ccccc2)(C(F)(F)F)C(=O)N1c1cccc(Cl)c1 (stereo not drawn)	none (no result: CHOP inh)
O=C(N/N=C/c1ccc(O)c(O)c1)c1cc(-c2ccccc2)nc2ccccc12	CHOP UPR activ 98.6, UPR XBP1 act 33.6 (no result: CHOP inh) | CHOP UPR conf inactive
COc1ccccc1-c1csc(C(NC(C)=O)c2ccc(F)c(F)c2)n1 (stereo not drawn)	none (no result: CHOP UPR activ, V-ATPase pH, UPR XBP1 act, CHOP inh)
CCOC(=O)c1sc(N(Cc2ccccc2)C(=O)CCl)nc1C	CHOP UPR activ 49.0 (no result: CHOP inh) | CHOP UPR conf 218.8
CCOC(=O)c1ccc(N=c2sc(C(=O)OC)cc(=O)n2Cc2ccco2)cc1	CHOP UPR activ 40.6 | CHOP UPR conf inactive
N=C1N(/N=C/c2ccccc2)C(=Nc2ccccc2)C(=S)N1c1ccccc1	CHOP UPR activ 75.6 | CHOP UPR conf inactive
C/C(N)=C(/C#N)C(=O)COC(=O)[C@@H](NC(=O)c1ccccc1Cl)C(C)C	none
CCOc1ccc(-c2cccc(NC(=O)COc3ccc(Cl)cc3)c2)nn1	none (no result: CHOP inh)
CC1CC(C)(C)OC(c2ccc(C(C)C)cc2)O1 (stereo not drawn)	none (no result: CHOP UPR activ, UPR XBP1 act, CHOP inh)
Oc1oc(-c2cccc3ccccc23)nc1C=NCc1ccccc1	none (no result: CHOP UPR activ, V-ATPase pH, UPR XBP1 act, TbMetRS inhib)
O=c1oc2cc(Oc3c([N+](=O)[O-])cc(C(F)(F)F)cc3[N+](=O)[O-])ccc2c2c1CCCC2	CHOP UPR activ 53.9, CHOP inh 94.5 | CHOP UPR conf inactive
O=S(=O)(Nc1cccc2ncccc12)c1cccs1	CHOP UPR activ 48.6 (no result: CHOP inh) | CHOP UPR conf inactive
